This is a sample that favours compounds with a hit; in the whole collection about 1.6% have one here.
SR-BI uptake up: activators of SR-BI mediated DiI-HDL uptake, primary screen, ldlA[mSR-BI] CHO cells, DiI fluorescence; 320,000 tested, 0.096% active; AID 504775, 2011; activation, % at 12.5 µM; 3 h; 100 = double the neutral-control signal;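 active = mean replicate activation of at least 60% and every replicate at or above 60%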;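 note: 0% = median plate neutral-control signal and 100% = twice that signal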
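Material: SR-BI-overexpressing, LDLR-lacking CHO cells; schedule: compound exposure 3 h, 37 °C; reagent: DiI-labelled HDL at 10 µg/mL final; technique: bottom-read fluorescence, 550/595 nm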
SR-BI DiI inh: inhibitors of SR-BI mediated HDL lipid uptake, primary screen, ldlA[mSR-BI] cells, fluorescence, single point; Scavenger receptor class B member 1 (Mus musculus), Q61009; ldlA[mSR-BI] CHO cells, DiI-HDL uptake fluorescence, 3 h; inhibition, % at 12.5 µM; 320,000 tested, 0.96% active; AID 488896, 2010;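 active = mean replicate inhibition of at least 70% and a set share of replicates each scoring 70 or more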;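 note: 0% = median of neutral control wells and 100% = median of positive control wells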
Target sequence (Q61009 whole entry, looked up): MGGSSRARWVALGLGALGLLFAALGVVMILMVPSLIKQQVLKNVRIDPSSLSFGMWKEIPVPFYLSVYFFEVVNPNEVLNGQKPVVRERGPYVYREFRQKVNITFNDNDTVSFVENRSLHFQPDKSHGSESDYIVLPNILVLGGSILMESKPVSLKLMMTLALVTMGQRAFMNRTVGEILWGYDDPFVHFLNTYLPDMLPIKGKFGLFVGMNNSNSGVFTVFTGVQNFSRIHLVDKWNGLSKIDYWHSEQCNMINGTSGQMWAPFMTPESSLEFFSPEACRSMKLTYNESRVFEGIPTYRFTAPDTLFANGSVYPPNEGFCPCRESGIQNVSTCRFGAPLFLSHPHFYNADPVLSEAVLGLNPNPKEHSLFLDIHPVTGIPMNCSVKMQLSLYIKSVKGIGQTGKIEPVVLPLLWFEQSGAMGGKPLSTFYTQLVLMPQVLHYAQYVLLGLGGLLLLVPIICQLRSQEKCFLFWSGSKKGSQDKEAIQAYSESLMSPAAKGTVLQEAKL
TLR4-MyD88 BLA: inhibitors of TLR4-MyD88 association in cells, primary screen, cell-based, HeLa CL3-4, BLA complementation, FRET ratio. Toll-like receptor 4 (Homo sapiens) + Myeloid differentiation primary response protein …. AID 861, 2007. inhibition, % at 8.4 µM. 200,000 tested, 0.18% active. HeLa CL3-4 TLR4/MyD88 BLA complementation; in the data active = inhibition above about 25%;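 note: 0% = vehicle and 100% = reference inhibitor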
TLR9-MyD88 inh: inhibitors of TLR9-MyD88 association in cells, primary screen, cell-based, CHO, BLA complementation, fluorescence. Toll-like receptor 9 (Homo sapiens) + Myeloid differentiation primary response protein …. CCF4 FRET ratio. inhibition, % at 4.98 µM. 340,000 tested, 0.21% active. AID 504734, 2011;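 active = inhibition above the mean over all tested compounds plus 3 SD, cut at about 21% in these data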;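 note: 0% = DMSO only wells and 100% = clavulanate BLA inhibitor control wells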
NOD2 RIPK2 PPI: NOD2-RIPK2 binding disruptors in cells, primary screen, fluorescence, CHO cells, BLA complementation | Receptor-interacting serine/threonine-protein kinase 2 (Homo sapiens), O43353 | CCF4 ratio | inhibition, % at 4.98 µM | 360,000 tested, 0.38% active; in the data active = inhibition above about 21%;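 note: 0% = vehicle only and 100% = reference blocker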
Lipid droplet: inhibitors of hepatocyte lipid droplet formation, primary screen, imaging, high-throughput imaging, BODIPY stain. AML12 mouse hepatocytes, oleate lipid droplets. inhibition, % at 6.5 µM. 240,000 tested, 0.4% active;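 active = lipid droplet intensity inhibited by at least 50%, with more than 500 cells counted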
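Assay system: AML12 hepatocytes (mouse) / Also added: 100 µM oleic acid challenge / Times: overnight treatment with compound plus oleate / Detection: high-content imaging of BODIPY-stained droplets and DAPI nuclei / Evaluation: % inhibition of lipid droplet signal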
TLR4-MyD88 conf: TLR4-MyD88 association inhibitors, retest, confirmation, cell-based, HeLa CL3-4, BLA complementation, FRET ratio. shares compounds with TLR4-MyD88 BLA. CCF4 FRET ratio. inhibition, % at 8.4 µM. 350 tested, 50% active;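 active = mean inhibition across three repeat runs above about 25% carried over from the earlier screen, limit read from the data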;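 note: plate controls were DMSO only for no effect and clavulanic acid blocking BLA at full dose for full effect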
BLA inhibitor ct: inhibits beta-lactamase activity, counter-screen to TLR4-MyD88 binding inhibitors; HeLa BLA reporter, CCF4 FRET ratio; inhibition, % at 8.4 µM; 350 tested, 63% active; shares compounds with TLR4-MyD88 BLA;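 active = mean inhibition over three repeats above about 26% taken from the earlier screen, limit read from the data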;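 note: HeLa cells stably expressing beta-lactamase reporter as counterscreen for TLR4-MyD88 inhibitors; 0% = DMSO and 100% = clavulanic acid full inhibition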
* hit, by the source's call; x = no result shown.

SMILES	SR-BI uptake up	SR-BI DiI inh	TLR4-MyD88 BLA	TLR9-MyD88 inh	NOD2 RIPK2 PPI	Lipid droplet	TLR4-MyD88 conf	BLA inhibitor ct
O=C1c2cccc3c(N4CCCCC4)ccc(c23)C(=O)N1c1ccc(O)cc1	-1	1	31*	12	14	6	30*	48*
COc1ccc(C)cc1S(=O)(=O)N1CCN(S(=O)(=O)c2cc(C)ccc2OC)C(C)C1 (stereo unspecified)	4	-4	27*	1	0	-35	-2	10
O=C(O)CNC(=O)c1ccccc1F	37	-37	-12	3	7	x	x	x
COc1ccc(-c2c3c(nc4sc(C(=O)Nc5ccccc5)c(N)c24)CCC3)cc1	-65	65	25*	9	8	x	36*	58*
COc1ccc(S(=O)(=O)N2CCCC(C(=O)NCc3ccccn3)C2)cc1Cl (stereo unspecified)	38	-38	26*	-2	-1	0	5	4
O=C(O)/C=C/c1ccccc1Oc1ccc(Cl)cc1Cl	1	-1	11	2	-7	14	x	x
CCC(C)(O)c1[nH]c2ccc(C(F)(F)F)cc2c1C (stereo unspecified)	-20	20	x	-13	10	-15	x	x
COC(=O)NNC(=O)C12CC3CC(CC(C3)C1)C2	18	-18	0	4	-1	18	x	x
COc1ccc(S(=O)(=O)N2CCc3ccccc32)cc1[N+](=O)[O-]	-24	24	x	-6	-8	-24	x	x
COc1ccc(CN2CC(C(=O)NCCc3ccc(C)cc3)CC2=O)cc1 (stereo unspecified)	20	-20	9	-1	1	x	x	x
Cc1cc(Br)c(NC(=O)Cn2c([N+](=O)[O-])cnc2C)cc1C	1	-1	x	5	-11	0	x	x
CCOC(=O)C1=C(C)N=c2s/c(=C\c3ccc(OC(C)=O)c(OCC)c3)c(=O)n2C1/C=C/c1ccccc1 (stereo unspecified)	-19	19	54*	-7	9	x	26*	12
O=C(c1cccc(-c2nnc(-c3ccccc3)o2)c1)N1CCCCC1	10	-10	28*	-5	9	-2	-12	5
COc1ccc(/C=N/NC(=O)c2ccc(COc3ccccc3Cl)o2)cc1	3	-3	4	-4	7	x	x	x
CCCCNC(=O)CSc1nc2ccsc2c(=O)n1C1CCN(C(=O)OCC)CC1	5	-5	48*	-4	-4	x	-4	-7
Cc1cc(C)n2nc(CC(=O)NNC(=O)c3ccccc3Cl)nc2n1	-1	1	x	0	-8	-2	x	x
CCOc1ccc(CCNC(=O)COC(=O)/C=C/c2ccc(OC(F)F)c(OC)c2)cc1OCC	-33	33	x	0	12	x	x	x
O=[N+]([O-])c1ccc(N/N=C/c2c[nH]c3ccccc23)c(S(=O)(=O)Nc2ccc(Cl)cc2)c1	-94	94*	57*	3	-4	1	43*	65*
CCOC(=O)C1CCN(Cc2ccc(OC)c(C)c2OC)CC1	29	-29	-6	2	-3	x	x	x
O=C(Sc1cccc2cccnc12)c1ccc(F)cc1	x	x	29*	x	x	0	26*	40*
Cc1nn(-c2ccccc2)c2c1C(c1ccc(O)c(O)c1)N1C(=N2)C(Nc2ccccc2)=Nc2ccccc21 (stereo unspecified)	-17	17	57*	13	18	x	52*	89*
CC(=O)Cc1nsc(NC(=O)c2ccc(-c3cccc(Cl)c3)o2)n1	-13	13	-3	9	-2	2	x	x
CCCCCn1c2c(c(=N)c3ccccc31)CCC2	-1	1	x	-4	-13	9	x	x
COc1cc2c3nnc(-c4ccc(F)cc4)c-3cn(Cc3ccccc3F)c2cc1OC	8	-8	62*	20	20	-9	44*	84*
CCOc1ccc(C(C)(C)C)cc1S(=O)(=O)N1CCOCC1	19	-19	27*	-2	-8	7	0	-2
SMILES	SR-BI uptake up	SR-BI DiI inh	TLR4-MyD88 BLA	TLR9-MyD88 inh	NOD2 RIPK2 PPI	Lipid droplet	TLR4-MyD88 conf	BLA inhibitor ct
CC(=O)Oc1ccc2c(c1)Oc1cc(OC(C)=O)ccc1C21OC(=O)c2ccccc21	21	-21	63*	71*	76*	7	70*	93*
COc1ccc(-n2c(-c3ccc(Br)cc3)c[n+]3c2CCc2ccccc2-3)cc1	-7	7	26*	0	-5	-53	25*	23
COc1ccccc1CNC(=O)CN(C)S(=O)(=O)c1cccc2cccnc12	-12	12	x	-5	-2	-15	x	x
COc1ccc(-n2nc(C(=O)NCC(=O)Nc3ccc(F)cc3)c3ccccc3c2=O)cc1	x	x	x	12	2	0	x	x
CCOC(=O)C1=C(COC(=O)/C=C/c2ccc(Cl)cc2)NC(=O)NC1C (stereo unspecified)	0	0	x	-1	4	-2	x	x
Cc1ccc(S(=O)(=O)Nc2cc(C(F)(F)F)ccc2N2CCOCC2)cc1C	-15	15	70*	6	-7	2	-1	1
COc1cccc(C(=O)/C=C/Nc2cc(C)ccc2O)c1	-92	92*	27*	17	4	0	13	24
Nc1ccc(-c2nc3ccc(C(=O)O)cc3s2)cc1	23	-23	-14	3	-18	-8	x	x
CCOC(=O)c1ccoc1CSCc1ccc(C(=O)OC)o1	14	-14	27*	0	-2	-3	-4	-4
O=S(=O)(Nc1cc(Sc2cccc3cccnc23)c(O)c2ccccc12)c1ccc(F)cc1	x	x	29*	x	x	-14	25*	32*
COc1ccc(NC(=O)c2cc(C(C)C)on2)c(OC)c1	x	x	-2	-2	0	-1	x	x

Source: PubChem BioAssay (several laboratories)
